Laboratory results reported in ChEMBL document CHEMBL1140898, “Targeting the fatty acid biosynthesis enzyme, beta-ketoacyl-acyl carrier protein synthase III (PfKASIII), in the identification of novel antimalarial agents” (J Med Chem, 2009).

What was measured:
[1] = Inhibition of Plasmodium falciparum KAS3 expressed in Escherichia coli assessed as transfer of [1-14C]acetyl-CoA to [1-14C]acetyl-ACP
Procedure, shortened: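 Recombinant 6xHIS-tagged P. falciparum KASIII and 6xHIS-ACP expressed in E. coli and purified. Radiometric filter assay of [1-14C]-acetyl-CoA transfer to ACP, 25 min at 37 °C, quenched with 10% TCA. Product captured on P81 cellulose filters, washed with TCA and counted by scintillation. […] IC50 by variable-slope nonlinear regression, curves accepted at R2 >0.80.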

[2] = tested on: Plasmodium falciparum; experiment: Antimalarial activity against […] by [3H]hypoxanthine uptake; format: functional, organism-based
[3] = tested on: Plasmodium falciparum; experiment: Antimalarial activity against […] by [3H]hypoxanthine uptake; format: functional, organism-based
[4] = Cytotoxicity against mouse J774.G8 cells after 72 hrs by MTS assay; format: cell-based
Procedure, shortened: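 Murine J774 macrophage subclone G8 grown in DMEM with 10% fetal calf serum, 2 mM L-glutamine, 50 μg/mL gentamicin, 5% CO2, 37 °C. Seeded at 1 × 10^4 cells/well and left 24 h. Compound dilutions in medium or vehicle added, then 72 h exposure. MTS tetrazolium added for 1–2 h at 37 °C, OD read at 490 nm. Vehicle control values subtracted.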

[5] = Therapeutic index, ratio of IC50 for mice (Mus musculus) J774.G8 cells to IC50 for chloroquine-resistant Plasmodium falciparum W2; conditions: J774.G8 cells versus Plasmodium falciparum W2
[6] = tested on: Plasmodium falciparum; experiment: Antimalarial activity against Plasmodium falciparum TM91C235 by [3H]hypoxanthine uptake; format: functional, organism-based

SMILES	IC50 [1]	IC50 [2]	IC50 [3]	IC50 [4]	selectivity ratio [5]	IC50 [6]
O=C(O)c1ccc(NS(=O)(=O)c2ccccc2)cc1O	5 µM	> 12.7 µM	> 12.7 µM	> 2540 µM		
Cc1ccc(S/C=C/S(=O)(=O)Cc2ccccc2)cc1	0.52 µM	5.8 µM	3 µM	0.85 µM	0.15	
O=C(CN1CCN(c2ccc(CO)c(Br)c2)CC1)c1ccc([N+](=O)[O-])o1	3.2 µM	8.9 µM	8.9 µM			
Cc1cc(O)c(O)c(S(=O)(=O)c2ccc(N)cc2)c1	27.2 µM	23.6 µM	19.7 µM	27.6 µM	1.2	3.4 µM
O=[N+]([O-])c1c(Cl)sc(Cl)c1S(=O)(=O)Nc1ccc(C(F)(F)F)cc1	0.28 µM	16.4 µM	15.4 µM			
Oc1c(Cl)cc(SSc2cc(Cl)c(O)c(Cl)c2Cl)c(Cl)c1Cl	0.24 µM	5.5 µM	3.9 µM			
C/C(=C/C(=O)OC(C)c1ccccc1)OP1(=O)OC(C)C(C)O1 (stereo unspecified)	25.8 µM	> 49.9 µM	20.4 µM			
Cc1ccc(S(=O)(=O)c2ccc3ccccc3c2)cc1	53.7 µM	> 230 µM	> 230 µM	> 1770 µM		> 230 µM
Oc1ccc(Cl)cc1SSc1cc(Cl)ccc1O	0.14 µM	12 µM	12.4 µM			
Cc1ccc(SSSc2ccc(C)cc2)cc1	1.4 µM	1.4 µM	1.5 µM			
CCOC(=O)c1cnccc1C	4.9 µM	> 49.9 µM	> 49.9 µM			
O=[N+]([O-])c1cc(S(=O)(=O)Nc2cc(C(F)(F)F)cc(C(F)(F)F)c2)sc1Nc1cc(C(F)(F)F)cc(C(F)(F)F)c1	5.2 µM	11.4 µM	10.3 µM			
Oc1ccc(Cl)cc1SSSc1cc(Cl)ccc1O	0.53 µM	1.4 µM	2.3 µM			
Cc1ccc(S(=O)(=O)c2cc(O)c3ccccc3c2O)cc1	0.38 µM	3.2 µM	3.6 µM	> 3180 µM	> 1060	
Oc1ccc2ccccc2c1SSc1c(O)ccc2ccccc12	0.13 µM	6.6 µM	7.2 µM	> 1430 µM	> 204	
Cc1ccc(S(=O)(=O)c2cc(O)ccc2O)cc1	193 µM	64.3 µM	37.8 µM	> 1890 µM	> 29.6	60.5 µM
O=S(=O)(c1ccc(O)cc1)c1cc(Cl)ccc1O	115 µM	45.7 µM	38.6 µM	107 µM	2.3	80.8 µM
Oc1ccccc1SSc1ccccc1O	1.9 µM	15 µM	14.9 µM			
C/C(=C/c1ccccc1)S(=O)(=O)c1ccccc1	165 µM	> 50.1 µM	28 µM	205 µM	< 4.1	
Cc1ccc(S(=O)(=O)c2ccccc2)cc1	158 µM	68.9 µM	35.7 µM	134 µM	1.9	112 µM
O=S(=O)(Nc1ccc(C(F)(F)F)cc1)c1cc(Cl)sc1Cl	2.2 µM	> 49.9 µM	> 49.9 µM			
c1ccc(SSc2ccccc2)cc1	0.65 µM	6.7 µM	5 µM	124 µM	12.4	

SMILES	IC50 [1]	IC50 [2]	IC50 [3]	IC50 [4]	selectivity ratio [5]	IC50 [6]
CC(C)(C)S(=O)(=O)CC(=O)c1ccc(Cl)cc1Cl	62.9 µM	84.1 µM	45.3 µM	> 1620 µM	> 19.3	> 204 µM
COc1ncnc(NS(=O)(=O)c2ccc(N)cc2)c1OC [SULFADOXINE]	> 1000 µM	6.1 µM	0.04 µM	> 1610 µM	> 269	
O=c1ss/c(=N\c2ccccc2)n1-c1ccccc1	0.5 µM	8 µM	8 µM			
Nc1ncc(S(=O)(=O)c2ccc(NO)cc2)s1	22 µM	> 55.3 µM	0.3 µM			> 55.3 µM
COc1ccc(C(=O)CSS(=O)(=O)c2ccccc2)cc1	1.5 µM	22.5 µM	22.5 µM			
C/C=C/CCCCCCCC(=O)NS(=O)(=O)c1ccc(N)cc1	> 1000 µM	> 49.9 µM	> 49.9 µM			
CC(C)c1ccc(S(=O)(=O)c2ccc(C(C)C)cc2)cc1	22.5 µM	23.5 µM	18.5 µM	7.3 µM	0.3	32.7 µM
O=S(=O)(Nc1cccc(Cl)c1)c1ccccc1	195 µM	> 49.9 µM	> 49.9 µM	31.3 µM	< 0.62	
CC(=O)Nc1ccc(S(=O)(=O)c2ccc(NC(=O)c3ccccc3O)cc2)cc1	48.1 µM	20.7 µM	29.2 µM	> 1620 µM	> 77	31.7 µM
Oc1ccc(S)cc1Cl	2.8 µM	4.7 µM	5.2 µM			
Clc1ccc(SSSc2ccc(Cl)cc2)cc1	0.63 µM	2.1 µM	2.5 µM			
O=S(=O)(c1cccc(S(=O)(=O)c2cc(O)ccc2O)c1)c1cc(O)ccc1O	38.2 µM	7.1 µM	26 µM	> 1180 µM	> 169	4.5 µM
Nc1ccc(S(=O)(=O)c2cc(O)ccc2O)cc1	63.8 µM	3.6 µM	0.79 µM	> 1890 µM	> 472	5.3 µM
Nc1ccc(S(=O)(=O)c2cc(O)c3ccccc3c2O)c(Cl)c1	0.13 µM	5.5 µM	0.01 µM			
Cc1cccc(C)c1/C=C/S(=O)(=O)c1ccccc1	448 µM	> 50.1 µM	> 50.1 µM	706 µM	< 14	
NC1CCC(S(=O)(=O)c2cc(O)c3ccccc3c2O)CC1 (stereo unspecified)	0.44 µM	20.4 µM	3.9 µM	105 µM	5.3	
CC(CN)CCC(C)(O)C(N)=O (stereo unspecified)	0.24 µM	14.6 µM	24.7 µM			
CCCCS(=O)(=O)CCOC(=O)c1ccc([N+](=O)[O-])cc1	0.32 µM	> 41.2 µM	> 41.2 µM	33.6 µM	< 0.83	
Oc1ccc(Cl)cc1Sc1cc(Cl)ccc1O [FENTICLOR]	3.1 µM	21.5 µM	20.5 µM			
C=C/C(C)=C/[C@@]1(C)SC(=O)C(C)=C1O [THIOLACTOMYCIN]	> 330 µM	50 µM	50 µM			
Nc1nc(O)c2cc(S(=O)(=O)c3ccc4ccccc4c3)ccc2n1	18.3 µM	1.2 µM	0.43 µM	> 2850 µM	> 2850	1.4 µM
Oc1ccc(Sc2ccc(O)cc2O)c(O)c1	10.8 µM	> 49.9 µM	> 49.9 µM			
